In the library only some 4.1% were active in any assay of this set; here they are far more common.
APP 5'UTR act: APP 5'UTR luciferase reporter activation; SH-SY5Y APP 5'UTR luciferase reporter, luminescence; zero percent = DMSO vehicle wells; activation, % at 2 µM; actives 1% (n = 190,000); AID 1276;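 active means activation above a set limit, based on mean plus 3 SD of controls, cut at about 140% in these data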
STAT1 act: STAT1 signaling activation | activation (% of control), % at 5.5 µM | actives 2.6% (n = 200,000) | AID 932 | NIH 3T3 STAT1-luciferase reporter, IFN-gamma, luminescence; 100% = IFN-gamma alone, no compound;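 active means activation above the screen-wide mean activation plus 3 SD, cut at about 130% in these data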
FLuc inhib CS: Photinus pyralis luciferase inhibition counter-screen | inhibition, % at 10 µM | P08659 | actives 1.5% (n = 200,000) | ATPLite firefly luciferase biochemical luminescence, 10 min;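 active means inhibition above about 50% when tested at 10 µM, limit read from the data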
Target sequence (P08659 whole entry, looked up): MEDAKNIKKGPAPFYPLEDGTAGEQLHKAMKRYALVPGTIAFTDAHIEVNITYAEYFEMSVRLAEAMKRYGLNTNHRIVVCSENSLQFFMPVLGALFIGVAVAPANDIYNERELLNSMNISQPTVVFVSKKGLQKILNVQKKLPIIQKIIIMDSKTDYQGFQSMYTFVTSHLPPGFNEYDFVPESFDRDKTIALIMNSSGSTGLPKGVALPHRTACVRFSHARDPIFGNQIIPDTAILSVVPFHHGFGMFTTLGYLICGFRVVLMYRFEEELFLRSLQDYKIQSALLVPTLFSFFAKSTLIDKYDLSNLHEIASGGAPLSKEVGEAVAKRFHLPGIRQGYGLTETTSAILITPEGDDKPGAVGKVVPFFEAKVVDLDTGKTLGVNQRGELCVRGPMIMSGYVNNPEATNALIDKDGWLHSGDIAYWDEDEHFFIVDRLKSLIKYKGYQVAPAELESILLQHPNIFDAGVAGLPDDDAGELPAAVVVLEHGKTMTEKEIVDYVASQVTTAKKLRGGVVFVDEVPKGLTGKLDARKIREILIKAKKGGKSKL
NF-kB expr up: raises NF-kB expression in human neuronal cells; actives 1.6% (n = 190,000); fold change at 12.5 µM; AID 1239; NF-kB reporter expression; stronger effect = higher value; in the data active means fold change above about 3.3
FLuc act counter: firefly luciferase counter-screen for stimulation assays. AID 1027. ATPlite luciferase biochemical, luminescence, 10 min; 0 = ATP-free wells, 1 = DMSO control. 200,000 tested, under 10 active. activation factor at 10 µM. P08659;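 active means luciferase activation factor, scaled between plate controls, of at least 2 with compound at 10 µM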
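System: Luciferase/luciferin detection reagent, cell-free biochemical luciferase assay | Medium: PBS buffer for ATP | Dosing: Test compounds dosed from 2 mM stocks in 100% DMSO | Timing: 10 min at ambient temperature | Signal: Luminescence measurement of luciferase light output | Evaluation: Luciferase activation, seen as luminescence increase over controls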
Hits are given with their value; – = inactive; · = no result shown.

SMILES | APP 5'UTR act | STAT1 act | FLuc inhib CS | NF-kB expr up | FLuc act counter
N#CC1=C2C=CC=CN2CC1=O | – | 144.5 | – | – | –
N#CC1=C(N)Oc2c(O)cc3ccccc3c2C1c1ccsc1 (stereo not drawn) | – | – | – | – | –
CCOc1ccc(Nc2cc(C)nc(N3CCOCC3)n2)cc1 | – | – | – | – | –
Cc1cc(C(=O)NCC(C)C)c2ccccc2n1 | – | – | 60.1 | – | –
Cc1occc1C(=O)N/N=C/C=C/c1ccccc1 | – | 146 | – | – | –
Cc1ccnc(NC(=S)NC(=O)/C=C/c2ccco2)c1 | – | 144 | – | – | –
C(=C\c1ccc2ccccc2n1)/c1ccccc1 | 176 | · | · | · | ·
CCOC(=O)c1ccc(NC(=O)Nc2ncccc2C)cc1 | – | – | – | – | –
COc1ccc(/C=C/C(=O)c2ccccc2O)cc1 | – | – | – | 5 | –
O=c1cc(-c2ccccc2)[nH]n1-c1nc2ccccc2[nH]1 | – | – | – | – | –
CC(=O)c1ccc(NC(=S)Nc2cccc(Cl)c2C)cc1 | – | – | – | – | –
O=C(Cn1cc2c(n1)CCCC2)NCc1ccccn1 | – | – | – | – | –
C=CCc1ccc(OCCCCN2CC(C)CC(C)C2)c(OC)c1 (stereo not drawn) | – | – | – | – | –
CCOC(=O)CCSc1nc(C)c2cc(OC)ccc2n1 | – | – | – | – | –
COc1ccccc1C1=NC(c2ccc(F)cc2)N=C1C (stereo not drawn) | – | 131 | – | – | –
CCOC(=O)c1ccc(Oc2c(C)oc3c(CN4CCN(C)CC4)c(O)ccc3c2=O)cc1 | – | – | – | – | –
O=C(Nc1ccc(S(=O)(=O)N2CCCC2)cc1)c1ccc(OCC2CCCO2)cc1 (stereo not drawn) | – | – | – | – | –
O=C(NC12CC3CC(CC(C3)C1)C2)c1ccc(-c2ccc(Cl)cc2)o1 | – | 130 | – | – | –
CC(=O)NCCn1c(SCC(=O)NCCC(C)C)nc2ccccc2c1=O | – | – | – | – | –
O=C(Nc1ccc(-c2noc(CCc3ccccc3)n2)cc1)c1ccco1 | 173 | 136 | – | 3.9 | –
C=CCn1c(SCC(=O)NCc2cccs2)nnc1C1CCCCC1 | – | – | – | – | –
COc1cc(-c2nc(-c3cccnc3)no2)cc(OC)c1OC | – | – | – | – | –
COc1ccc(-c2nc(-c3ccc(Br)o3)no2)cc1 | – | – | – | 6.7 | –
COc1cc(C(Nc2ccccn2)c2ccc3ccc(C)nc3c2O)cc(OC)c1O (stereo not drawn) | – | – | – | 6 | –
O=C(Nc1ccc2c(c1)OCCO2)c1ccc(Cl)c([N+](=O)[O-])c1 | – | – | – | – | –
SMILES | APP 5'UTR act | STAT1 act | FLuc inhib CS | NF-kB expr up | FLuc act counter
O=c1c2ccccc2nc2sc3ccccc3n12 | – | 141 | – | – | –
O=c1c2cccc3c2c(nn1CN1CCOCC1)-c1ccccc1-3 | – | – | – | – | –
COc1ccc(/C=C/C(=O)c2ccc(O)cc2)cc1 | – | – | 75 | – | –
Nc1ccc(-c2nc3ncccc3o2)c(Cl)c1 | – | 145.0 | 72.5 | – | –
NNC(=O)C1=NOC(CNc2ncc(C(F)(F)F)cc2Cl)C1 (stereo not drawn) | – | – | – | – | –
Cc1ccc2oc(-c3ccco3)cc(=O)c2c1 | – | 138 | – | – | –
COc1ccc(NC(=O)NC23CC4CC(CC(C4)C2)C3)cc1OC | – | – | – | – | –
COCCn1c(C)cc(C(=O)COC(=O)c2ccc([N+](=O)[O-])o2)c1C | – | – | – | – | –
COCCn1c(C)cc(C(=O)COC(=O)c2cc3c(s2)CCC3)c1C | – | 136 | – | – | –
CCCOC(=O)c1c(NC(=O)C2CCCO2)sc(C(=O)OC)c1C (stereo not drawn) | – | – | – | – | –
Cc1cc(C(=O)Nc2nc3c(s2)CCCC3)no1 | 152 | 139 | – | 5.1 | –
c1ccc(CSc2ccc(-c3ccccn3)nn2)nc1 | – | 133 | – | – | –
O=C(Nc1ccc(-c2cn3ccccc3n2)cc1)c1ccco1 | – | 144 | 86 | – | –
O=C(O)c1cccc(COc2ccc(CO)cc2Cl)c1 | · | · | 85 | – | –
CCn1cc(/C=C(\NC(=O)c2ccc(OC)c(OC)c2)C(=O)NCCCO)c2ccccc21 | – | – | – | – | –
CCOC(=O)C1CCN(CC(=O)Nc2c(C(=O)OC)[nH]c3ccccc23)CC1 | – | – | – | – | –
CC(C)(C)OC(=O)NNC(=S)NC1CCCCC1 | – | – | – | – | –
Cc1ccc(/C(N)=N/OC(=O)Cc2cccs2)cc1 | – | 150 | – | – | –
Cc1ccc(Cc2nc(-c3cccnc3)no2)cc1 | – | – | – | – | –
Clc1ccccc1-c1nnc2sc(-c3ccco3)nn12 | – | – | – | – | –
Cn1c(=O)c2c(nc(CN3CCN(CCO)CC3)n2Cc2cccc3ccccc23)n(C)c1=O | – | – | – | 4.28 | –
Cc1ccsc1/C=N/Nc1nc(=O)[nH]nc1C | – | – | 52 | – | –
COc1cc(/C=N/N2CCOCC2)ccc1OCc1ccc(Cl)cc1 | 144 | 140 | – | – | –
CCCC/C(O)=C/c1nc2ccccc2[nH]c1=O | – | – | – | – | –
CC(C)c1nnc(NC(=O)c2ccc(N3C(=O)CCC3=O)cc2)s1 | – | 136 | – | – | –
SMILES | APP 5'UTR act | STAT1 act | FLuc inhib CS | NF-kB expr up | FLuc act counter
Cc1cc(C)n2nc(CCc3ccccc3)nc2n1 | – | – | – | – | –
Cc1ccc(Nc2nnc(SCC(=O)Nc3cccnc3Cl)s2)cc1C | – | – | 63 | – | –
CC1CCN(Cc2nc(-c3ccccc3)no2)CC1 | – | 142 | · | 3.4 | ·
Cc1ccc(NC(=O)N/C=C/c2ccccc2)cc1 | – | 146 | – | – | –
COc1nc(-c2ccccc2)ccc1-c1noc(-c2cccs2)n1 | – | – | · | · | ·
CCCc1noc(-c2ccc(-c3ccccc3)cc2)n1 | – | 138 | – | 5.7 | –
O=C(NCC1CCCO1)c1ccc(N2CCCCC2)nc1 (stereo not drawn) | – | – | – | – | –
O=c1[nH]c(CSc2ccccn2)nc2c1cnn2-c1ccccc1 | – | – | – | – | –
CCOc1cc2[nH]c(=S)n(C3CC3)c(=O)c2cc1OCC | – | – | – | – | –
COc1cc(CC(=O)NCc2ccc3c(c2)OCO3)cc(OC)c1OC | – | – | – | – | –
COc1ccccc1NC(=O)CN1C(=O)NC(CC(C)C)C1=O (stereo not drawn) | – | – | – | – | –
Cc1cnc(NC(=O)CSc2ccc(Cl)cc2)s1 | – | – | – | – | –

High-throughput results deposited in PubChem by several laboratories.
